In PMC9780517 (Experimental and Therapeutic Medicine, 2022):
Entries after “also recorded” stand apart in the source; their conditions may differ.

How the values were obtained:
hiPSC-CMs [1] = test: Myocardial cell activity; format: cell-based, human; conditions: for Effect on Ampl (cell activity / cell viability) / Effect on BPM (beats per minute): concentration relative to ETPC
Procedure, shortened: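 Human iPSC-derived cardiomyocytes (mostly ventricular; four batches) were grown 14-21 days on fibronectin-coated impedance/field-potential sensor plates at 37°C, 5% CO2. The medium was changed on dosing day, and test compound was added 3-4 h later, with 0.1% DMSO as control. Reads were taken every 30 min for 2 h, then every 2 h for >24 h. There were 3-4 concentrations, triplicate wells each. Ampl and BPM were normalized to pre-dose values.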

[2] = after intravenous administration; cited from earlier work
hiPSC-CMs [3] = test: Field potential; format: cell-based, human; conditions: for FPDc prolongation (in words): concentration relative to ETPC
[4] = ref 21 (Blinova et al); cited from earlier work

CCCCc1oc2ccccc2c1C(=O)c1cc(I)c(OCCN(CC)CC)c(I)c1 [Amiodarone]
Effect on Ampl (cell activity / cell viability) (hiPSC-CMs [1]): decreased the cell activity of cardiomyocytes at concentrations greater than ETPC
Effect on BPM (beats per minute) (hiPSC-CMs [1]): decreased BPM at a concentration greater than ETPC
TdP incidence [2]: ~ 15%

COc1ccc(CCN2CCC(Nc3nc4ccccc4n3Cc3ccc(F)cc3)CC2)cc1 [Astemizole]
Effect on Ampl (cell activity / cell viability) (hiPSC-CMs [1]): decreased the activity of cardiomyocytes at a concentration higher than ETPC
Effect on BPM (beats per minute) (hiPSC-CMs [1]): decrease BPM
Arrhythmia-like waveforms (in words) (hiPSC-CMs [3]): caused arrhythmia-like waveforms

CN1CCN(CCCCN2C(=O)CN(/N=C/c3ccc(-c4ccc(Cl)cc4)o3)C2=O)CC1 [Azimilide]
Arrhythmia-like waveforms (in words) (hiPSC-CMs [3]): induce arrhythmia-like waveforms
FPDc prolongation (in words) (hiPSC-CMs [3]): FPDc prolongation at concentrations lower than ETPC

CC(C)COCC(CN(Cc1ccccc1)c1ccccc1)N1CCCC1 (stereo not drawn) [Bepridil]
Predicted risk, LR model of Blinova et al [4]: low-risk
Arrhythmia-like waveforms (in words) (hiPSC-CMs [3]): induce arrhythmia-like waveforms
Concentration at which arrhythmia-like waveforms were observed (hiPSC-CMs [3]): 312.5 times of the ETPC
FPDc prolongation (in words) (hiPSC-CMs [3]): not induce FPDc prolongation; also recorded: no FPDc prolongation was observed

CN(C)CCCN1c2ccccc2Sc2ccc(Cl)cc21 [Chlorpromazine]
Predicted risk, LR model of Blinova et al [4]: low-risk
Effect on Ampl (cell activity / cell viability) (hiPSC-CMs [1]): decreased the activity of cardiomyocytes at a concentration higher than ETPC
Effect on BPM (beats per minute) (hiPSC-CMs [1]): decrease BPM

COc1cc(N)c(Cl)cc1C(=O)NC1CCN(CCCOc2ccc(F)cc2)CC1OC (stereo not drawn) [Cisapride]
Effect on Ampl (cell activity / cell viability) (hiPSC-CMs [1]): decreased the activity of cardiomyocytes at a concentration higher than ETPC
Effect on BPM (beats per minute) (hiPSC-CMs [1]): decrease BPM

CC[C@H]1OC(=O)[C@H](C)[C@@H](O[C@H]2C[C@@](C)(OC)[C@@H](O)[C@H](C)O2)[C@H](C)[C@@H](O[C@@H]2O[C@H](C)C[C@H](N(C)C)[C@H]2O)[C@](C)(OC)C[C@@H](C)C(=O)[C@H](C)[C@@H](O)[C@]1(C)O [Clarithromycin]
Effect on Ampl (cell activity / cell viability) (hiPSC-CMs [1]): decreased the activity of cardiomyocytes at a concentration higher than ETPC
Effect on BPM (beats per minute) (hiPSC-CMs [1]): decrease BPM
FPDc prolongation (in words) (hiPSC-CMs [3]): no FPDc prolongation was observed; also recorded: FPDc showed shortening
FPDc prolongation at the highest concentration (hiPSC-CMs [3]; highest concentration of 100 µM, repeated in triplicate): no FPDc prolongation was observed

CN1CCN(C2=Nc3cc(Cl)ccc3Nc3ccccc32)CC1 [Clozapine]
Arrhythmia-like waveforms (in words) (hiPSC-CMs [3]): caused arrhythmia-like waveforms
Concentration at which FPDc prolongation was observed (hiPSC-CMs [3]): 42 % of the ETPC

COc1ccc([C@@H]2Sc3ccccc3N(CCN(C)C)C(=O)[C@@H]2OC(C)=O)cc1 [Diltiazem]
Effect on Ampl (cell activity / cell viability) (hiPSC-CMs [1]): decreased the activity of cardiomyocytes at a concentration higher than ETPC
Effect on BPM (beats per minute) (hiPSC-CMs [1]): BPM was decreased

CC(C)N(CCC(C(N)=O)(c1ccccc1)c1ccccn1)C(C)C (stereo not drawn) [Disopyramide]
Effect on Ampl (cell activity / cell viability) (hiPSC-CMs [1]): decreased cell activity at concentrations less than ETPC
Arrhythmia-like waveforms (in words) (hiPSC-CMs [3]): induce arrhythmia-like waveforms
FPDc prolongation (in words) (hiPSC-CMs [3]): FPDc prolongation at concentrations lower than ETPC

CN(CCOc1ccc(NS(C)(=O)=O)cc1)CCc1ccc(NS(C)(=O)=O)cc1 [Dofetilide]
Beating of the cells at the maximum concentration (hiPSC-CMs [1]; 0.3 µm (150 times of the ETPC)): cells stopped beating
Arrhythmia-like waveforms (in words) (hiPSC-CMs [3]): no arrhythmia-like events were observed; also recorded: No arrhythmia-like waveforms were observed
Concentration at which arrhythmia-like waveforms were observed (hiPSC-CMs [3]): > 150 times of the ETPC
FPDc prolongation (in words) (hiPSC-CMs [3]): FPDc prolongation at concentrations higher than ETPC

O=c1[nH]c2ccccc2n1CCCN1CCC(n2c(=O)[nH]c3cc(Cl)ccc32)CC1 [Domperidone]
Arrhythmia-like waveforms (in words) (hiPSC-CMs [3]): caused arrhythmia-like waveforms

O=C(CCCN1CC=C(n2c(=O)[nH]c3ccccc32)CC1)c1ccc(F)cc1 [Droperidol]
Effect on Ampl (cell activity / cell viability) (hiPSC-CMs [1]): decreased the activity of cardiomyocytes at a concentration higher than ETPC
Effect on BPM (beats per minute) (hiPSC-CMs [1]): decrease BPM
Arrhythmia-like waveforms (in words) (hiPSC-CMs [3]): caused arrhythmia-like waveforms

O=C(NCC1CCCCN1)c1cc(OCC(F)(F)F)ccc1OCC(F)(F)F (stereo not drawn) [Flecainide]
Concentration at which arrhythmia-like waveforms were observed (hiPSC-CMs [3]): 1.33 times of the ETPC

CCCCCCCN(CC)CCCC(O)c1ccc(NS(C)(=O)=O)cc1 (stereo not drawn) [Ibutilide]
Effect on Ampl (cell activity / cell viability) (hiPSC-CMs [1]): decreased cell activity at concentrations less than ETPC
Effect on BPM (beats per minute) (hiPSC-CMs [1]): BPM decrease at concentrations less than ETPC
Arrhythmia-like waveforms (in words) (hiPSC-CMs [3]): induce arrhythmia-like waveforms
Concentration at which arrhythmia-like waveforms were observed (hiPSC-CMs [3]): 10 % of the ETPC
FPDc prolongation (in words) (hiPSC-CMs [3]): FPDc prolongation at concentrations lower than ETPC

CCOC(=O)N1CCC(=C2c3ccc(Cl)cc3CCc3cccnc32)CC1 [Loratadine]
Effect on Ampl (cell activity / cell viability) (hiPSC-CMs [1]): decreased the activity of cardiomyocytes at a concentration higher than ETPC

CCC(=O)C(CC(C)N(C)C)(c1ccccc1)c1ccccc1 (stereo not drawn) [Methadone]
Effect on Ampl (cell activity / cell viability) (hiPSC-CMs [1]): decreased the cell activity of cardiomyocytes at concentrations greater than ETPC
Effect on BPM (beats per minute) (hiPSC-CMs [1]): decreased BPM at a concentration greater than ETPC

COCCc1ccc(OCC(O)CNC(C)C)cc1 (stereo not drawn) [Metoprolol]
Effect on Ampl (cell activity / cell viability) (hiPSC-CMs [1]): decreased the activity of cardiomyocytes at a concentration higher than ETPC
Effect on BPM (beats per minute) (hiPSC-CMs [1]): BPM was decreased
Concentration at which FPDc prolongation was observed (hiPSC-CMs [3]): 6 % of the ETPC

Cc1cccc(C)c1OCC(C)N (stereo not drawn) [Mexiletine]
Effect on Ampl (cell activity / cell viability) (hiPSC-CMs [1]): decreased the activity of cardiomyocytes at a concentration higher than ETPC
Effect on BPM (beats per minute) (hiPSC-CMs [1]): BPM was decreased
Concentration at which FPDc prolongation was observed (hiPSC-CMs [3]): 1.2 times of the ETPC

COc1c(N2C[C@@H]3CCCN[C@@H]3C2)c(F)cc2c(=O)c(C(=O)O)cn(C3CC3)c12 [Moxifloxacin]
Effect on BPM (beats per minute) (hiPSC-CMs [1]): decreased BPM at a concentration greater than ETPC

NC(=O)c1cccnc1 [Nicotinamide]
Effect on Ampl (cell activity / cell viability) (hiPSC-CMs [1]): decreased the cell activity of cardiomyocytes at concentrations greater than ETPC
Effect on BPM (beats per minute) (hiPSC-CMs [1]): decreased BPM

COC(=O)C1=C(C)NC(C)=C(C(=O)OC)C1c1ccccc1[N+](=O)[O-] [Nifedipine]
Effect on Ampl (cell activity / cell viability) (hiPSC-CMs [1]): decreased the activity of cardiomyocytes at a concentration higher than ETPC

CCOC(=O)C1=C(C)NC(C)=C(C(=O)OC)C1c1cccc([N+](=O)[O-])c1 (stereo not drawn) [Nitrendipine]
Effect on Ampl (cell activity / cell viability) (hiPSC-CMs [1]): decreased the activity of cardiomyocytes at a concentration higher than ETPC
Concentration at which arrhythmia-like waveforms were observed (hiPSC-CMs [3]): 331.1 times of the ETPC

Cc1nccn1CC1CCc2c(c3ccccc3n2C)C1=O (stereo not drawn) [Ondansetron]
Effect on Ampl (cell activity / cell viability) (hiPSC-CMs [1]): decreased the activity of cardiomyocytes at a concentration higher than ETPC
Effect on BPM (beats per minute) (hiPSC-CMs [1]): decrease BPM
Arrhythmia-like waveforms (in words) (hiPSC-CMs [3]): caused arrhythmia-like waveforms
Concentration at which arrhythmia-like waveforms were observed (hiPSC-CMs [3]): 81 % of the ETPC

O=c1[nH]c2ccccc2n1C1CCN(CCCC(c2ccc(F)cc2)c2ccc(F)cc2)CC1 [Pimozide]
Effect on Ampl (cell activity / cell viability) (hiPSC-CMs [1]): decreased the activity of cardiomyocytes at a concentration higher than ETPC
Effect on BPM (beats per minute) (hiPSC-CMs [1]): decrease BPM
Arrhythmia-like waveforms (in words) (hiPSC-CMs [3]): caused arrhythmia-like waveforms

C=C[C@H]1C[N@@]2CC[C@H]1C[C@@H]2[C@@H](O)c1ccnc2ccc(OC)cc12 [Quinidine]
Effect on Ampl (cell activity / cell viability) (hiPSC-CMs [1]): decreased cell activity at concentrations less than ETPC
Effect on BPM (beats per minute) (hiPSC-CMs [1]): BPM decrease at concentrations less than ETPC
Arrhythmia-like waveforms (in words) (hiPSC-CMs [3]): induce arrhythmia-like waveforms
FPDc prolongation (in words) (hiPSC-CMs [3]): FPDc prolongation at concentrations lower than ETPC

COc1ccccc1OCC(O)CN1CCN(CC(=O)Nc2c(C)cccc2C)CC1 (stereo not drawn) [Ranolazine]
Concentration at which FPDc prolongation was observed (hiPSC-CMs [3]): 51 % of the ETPC
Concentration at which arrhythmia-like waveforms were observed (hiPSC-CMs [3]): 15.4 times of the ETPC

Cc1nc2n(c(=O)c1CCN1CCC(c3noc4cc(F)ccc34)CC1)CCCC2 [Risperidone]
Predicted risk, LR model of Blinova et al [4]: low-risk
Effect on Ampl (cell activity / cell viability) (hiPSC-CMs [1]): decreased the activity of cardiomyocytes at a concentration higher than ETPC
Effect on BPM (beats per minute) (hiPSC-CMs [1]): decrease BPM
Arrhythmia-like waveforms (in words) (hiPSC-CMs [3]): caused arrhythmia-like waveforms
Concentration at which arrhythmia-like waveforms were observed (hiPSC-CMs [3]): 555.6 times of the ETPC

CC(C)NCC(O)c1ccc(NS(C)(=O)=O)cc1 (stereo not drawn) [Sotalol]
Effect on BPM (beats per minute) (hiPSC-CMs [1]): BPM decrease at concentrations less than ETPC
Arrhythmia-like waveforms (in words) (hiPSC-CMs [3]): induce arrhythmia-like waveforms
FPDc prolongation (in words) (hiPSC-CMs [3]): FPDc prolongation at concentrations lower than ETPC

CC/C(=C(\c1ccccc1)c1ccc(OCCN(C)C)cc1)c1ccccc1 [Tamoxifen]
Effect on Ampl (cell activity / cell viability) (hiPSC-CMs [1]): decreased the activity of cardiomyocytes at a concentration higher than ETPC
Effect on BPM (beats per minute) (hiPSC-CMs [1]): BPM was decreased
Concentration at which arrhythmia-like waveforms were observed (hiPSC-CMs [3]): 142.9 times of the ETPC

CC(C)(C)c1ccc(C(O)CCCN2CCC(C(O)(c3ccccc3)c3ccccc3)CC2)cc1 (stereo not drawn) [Terfenadine]
Effect on Ampl (cell activity / cell viability) (hiPSC-CMs [1]): decreased the activity of cardiomyocytes at a concentration higher than ETPC
Effect on BPM (beats per minute) (hiPSC-CMs [1]): decrease BPM

COc1cc2c(Nc3ccc(Br)cc3F)ncnc2cc1OCC1CCN(C)CC1 [Vandetanib]
Effect on BPM (beats per minute) (hiPSC-CMs [1]): BPM decrease at concentrations less than ETPC
Arrhythmia-like waveforms (in words) (hiPSC-CMs [3]): induce arrhythmia-like waveforms
FPDc prolongation (in words) (hiPSC-CMs [3]): FPDc prolongation at concentrations higher than ETPC

COc1ccc(CCN(C)CCCC(C#N)(c2ccc(OC)c(OC)c2)C(C)C)cc1OC (stereo not drawn) [Verapamil]
Effect on Ampl (cell activity / cell viability) (hiPSC-CMs [1]): decreased the activity of cardiomyocytes at a concentration higher than ETPC
